Test system: U2OS
Assay: Multiplex assay against U2OS
Assay type: toxicity, cell-based
Conditions: human
Outline: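 Live cells were stained at seeding with Hoechst33342, BioTracker Green Microtubule Cytoskeleton Dye, MitoTracker Red and Annexin V Alexa Fluor 680. Following compound addition, they were imaged on a CQ1 microscope at 37°C and 5% CO2 and gated by CellPathfinder machine learning into Hoechst high-intensity objects or normal cells, with normal cells split into healthy, pyknosed or fragmented nuclei and pyknosed cells into mitotic or apoptotic. Tubulin, mitochondrial-mass and membrane-permeability phenotypes are per cents of healthy-nucleus cells.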

[1] = 12 h, 1 µM, compound concentration 1 uM, replicate 1
[2] = 12 h, 1 µM, compound concentration 1 uM, replicate 2
[3] = 12 h, 10 µM, compound concentration 10 uM, replicate 1
[4] = 12 h, 10 µM, compound concentration 10 uM, replicate 2
[5] = 24 h, 1 µM, compound concentration 1 uM, replicate 1
[6] = 24 h, 1 µM, compound concentration 1 uM, replicate 2
[7] = 24 h, 10 µM, compound concentration 10 uM, replicate 1
[8] = 24 h, 10 µM, compound concentration 10 uM, replicate 2
[9] = 48 h, 1 µM, compound concentration 1 uM, replicate 1
[10] = 48 h, 1 µM, compound concentration 1 uM, replicate 2
[11] = 48 h, 10 µM, compound concentration 10 uM, replicate 1
[12] = 48 h, 10 µM, compound concentration 10 uM, replicate 2

With `Cc1cccc(CN2CCN(C(c3ccccc3)c3ccc(Cl)cc3)CC2)c1.Cl.Cl` (configuration not stated) the “Population Apoptotic (%)” value [1] was 27%, the “Population Fragmented Nuclei (%)” value [1] was 4% and the “Population Healthy Nuclei (%)” value [1] was 87%. The “Population Hoechst High Intensity Objects (%)” value [1] was 6%, the “Population Membrane Permeable-Phenotype (%)” value [1] was 3% and the “Population Mitochondria Different-Phenotype (%)” value [1] was 6%. The “Population Mitotic Cells (%)” value [1] was 72%, the “Population Normal (%)” value [1] was 93% and the “Population Pyknosed Nuclei (%)” value [1] was 7%. For the same compound, the “Population Tubulin-Different-Phenotype (%)” value [1] was 3%, the “Total Cell Count” value [1] was 182 and the “Population Apoptotic (%)” value [2] was 0%. The “Population Fragmented Nuclei (%)” value [2] was 16%, the “Population Healthy Nuclei (%)” value [2] was 79% and the “Population Hoechst High Intensity Objects (%)” value [2] was 8%. The “Population Membrane Permeable-Phenotype (%)” value [2] was 4%, the “Population Mitochondria Different-Phenotype (%)” value [2] was 26% and the “Population Mitotic Cells (%)” value [2] was 100%. For the same compound, the “Population Normal (%)” value [2] was 91%, the “Population Pyknosed Nuclei (%)” value [2] was 3% and the “Population Tubulin-Different-Phenotype (%)” value [2] was 23%. The “Total Cell Count” value [2] was 48, the “Population Apoptotic (%)” value [3] was 54% and the “Population Fragmented Nuclei (%)” value [3] was 6%. For the same compound, the “Population Healthy Nuclei (%)” value [3] was 76%, the “Population Hoechst High Intensity Objects (%)” value [3] was 5% and the “Population Membrane Permeable-Phenotype (%)” value [3] was 4%. The “Population Mitochondria Different-Phenotype (%)” value [3] was 73%, the “Population Mitotic Cells (%)” value [3] was 45% and the “Population Normal (%)” value [3] was 94%. The “Population Pyknosed Nuclei (%)” value [3] was 16%, the “Population Tubulin-Different-Phenotype (%)” value [3] was 78% and the “Total Cell Count” value [3] was 149. For the same compound, the “Population Apoptotic (%)” value [4] was 50%, the “Population Fragmented Nuclei (%)” value [4] was 14% and the “Population Healthy Nuclei (%)” value [4] was 72%. For the same compound, the “Population Hoechst High Intensity Objects (%)” value [4] was 6%, the “Population Membrane Permeable-Phenotype (%)” value [4] was 6% and the “Population Mitochondria Different-Phenotype (%)” value [4] was 61%. For the same compound, the “Population Mitotic Cells (%)” value [4] was 50%, the “Population Normal (%)” value [4] was 93% and the “Population Pyknosed Nuclei (%)” value [4] was 13%. For the same compound, the “Population Tubulin-Different-Phenotype (%)” value [4] was 47%, the “Total Cell Count” value [4] was 58 and the “Population Apoptotic (%)” value [5] was 45%. The “Population Fragmented Nuclei (%)” value [5] was 7%, the “Population Healthy Nuclei (%)” value [5] was 86% and the “Population Hoechst High Intensity Objects (%)” value [5] was 5%. For the same compound, the “Population Membrane Permeable-Phenotype (%)” value [5] was 2%, the “Population Mitochondria Different-Phenotype (%)” value [5] was 8% and the “Population Mitotic Cells (%)” value [5] was 54%. The “Population Normal (%)” value [5] was 94%, the “Population Pyknosed Nuclei (%)” value [5] was 6% and the “Population Tubulin-Different-Phenotype (%)” value [5] was 2%. The “Total Cell Count” value [5] was 176, the “Population Apoptotic (%)” value [6] was 80% and the “Population Fragmented Nuclei (%)” value [6] was 18%. The “Population Healthy Nuclei (%)” value [6] was 73%, the “Population Hoechst High Intensity Objects (%)” value [6] was 10% and the “Population Membrane Permeable-Phenotype (%)” value [6] was 11%. The “Population Mitochondria Different-Phenotype (%)” value [6] was 13%, the “Population Mitotic Cells (%)” value [6] was 20% and the “Population Normal (%)” value [6] was 89%. The “Population Pyknosed Nuclei (%)” value [6] was 8%, the “Population Tubulin-Different-Phenotype (%)” value [6] was 22% and the “Total Cell Count” value [6] was 47. The “Population Apoptotic (%)” value [7] was 42%, the “Population Fragmented Nuclei (%)” value [7] was 6% and the “Population Healthy Nuclei (%)” value [7] was 74%. The “Population Hoechst High Intensity Objects (%)” value [7] was 7%, the “Population Membrane Permeable-Phenotype (%)” value [7] was 2% and the “Population Mitochondria Different-Phenotype (%)” value [7] was 65%. For the same compound, the “Population Mitotic Cells (%)” value [7] was 57%, the “Population Normal (%)” value [7] was 92% and the “Population Pyknosed Nuclei (%)” value [7] was 19%. The “Population Tubulin-Different-Phenotype (%)” value [7] was 61%, the “Total Cell Count” value [7] was 181 and the “Population Apoptotic (%)” value [8] was 11%. The “Population Fragmented Nuclei (%)” value [8] was 10%, the “Population Healthy Nuclei (%)” value [8] was 77% and the “Population Hoechst High Intensity Objects (%)” value [8] was 5%. The “Population Membrane Permeable-Phenotype (%)” value [8] was 5%, the “Population Mitochondria Different-Phenotype (%)” value [8] was 63% and the “Population Mitotic Cells (%)” value [8] was 88%. For the same compound, the “Population Normal (%)” value [8] was 94%, the “Population Pyknosed Nuclei (%)” value [8] was 12% and the “Population Tubulin-Different-Phenotype (%)” value [8] was 45%. For the same compound, the “Total Cell Count” value [8] was 67, the “Population Apoptotic (%)” value [9] was 30% and the “Population Fragmented Nuclei (%)” value [9] was 5%. The “Population Healthy Nuclei (%)” value [9] was 85%, the “Population Hoechst High Intensity Objects (%)” value [9] was 3% and the “Population Membrane Permeable-Phenotype (%)” value [9] was 1%. For the same compound, the “Population Mitochondria Different-Phenotype (%)” value [9] was 11%, the “Population Mitotic Cells (%)” value [9] was 69% and the “Population Normal (%)” value [9] was 96%. For the same compound, the “Population Pyknosed Nuclei (%)” value [9] was 8%, the “Population Tubulin-Different-Phenotype (%)” value [9] was 5% and the “Total Cell Count” value [9] was 192. For the same compound, the “Population Apoptotic (%)” value [10] was 0%, the “Population Fragmented Nuclei (%)” value [10] was 9% and the “Population Healthy Nuclei (%)” value [10] was 84%. The “Population Hoechst High Intensity Objects (%)” value [10] was 7%, the “Population Membrane Permeable-Phenotype (%)” value [10] was 5% and the “Population Mitochondria Different-Phenotype (%)” value [10] was 16%. For the same compound, the “Population Mitotic Cells (%)” value [10] was 100%, the “Population Normal (%)” value [10] was 92% and the “Population Pyknosed Nuclei (%)” value [10] was 6%. The “Population Tubulin-Different-Phenotype (%)” value [10] was 24%, the “Total Cell Count” value [10] was 45 and the “Population Apoptotic (%)” value [11] was 54%. The “Population Fragmented Nuclei (%)” value [11] was 8%, the “Population Healthy Nuclei (%)” value [11] was 72% and the “Population Hoechst High Intensity Objects (%)” value [11] was 4%. The “Population Membrane Permeable-Phenotype (%)” value [11] was 3%, the “Population Mitochondria Different-Phenotype (%)” value [11] was 42% and the “Population Mitotic Cells (%)” value [11] was 45%. For the same compound, the “Population Normal (%)” value [11] was 95%, the “Population Pyknosed Nuclei (%)” value [11] was 18% and the “Population Tubulin-Different-Phenotype (%)” value [11] was 44%. The “Total Cell Count” value [11] was 299, the “Population Apoptotic (%)” value [12] was 25% and the “Population Fragmented Nuclei (%)” value [12] was 12%. The “Population Healthy Nuclei (%)” value [12] was 71%, the “Population Hoechst High Intensity Objects (%)” value [12] was 5% and the “Population Membrane Permeable-Phenotype (%)” value [12] was 7%. For the same compound, the “Population Mitochondria Different-Phenotype (%)” value [12] was 30%, the “Population Mitotic Cells (%)” value [12] was 75% and the “Population Normal (%)” value [12] was 94%. For the same compound, the “Population Pyknosed Nuclei (%)” value [12] was 16%, the “Population Tubulin-Different-Phenotype (%)” value [12] was 18% and the “Total Cell Count” value [12] was 95.
